Results collected from several papers.
Compare with care: the assays were run in different laboratories.
Target: Tyrosine-protein kinase receptor TYRO3 (TYRO3, Homo sapiens, UniProt Q06418)
Sequence (Q06418 41-890, as in one of the studies): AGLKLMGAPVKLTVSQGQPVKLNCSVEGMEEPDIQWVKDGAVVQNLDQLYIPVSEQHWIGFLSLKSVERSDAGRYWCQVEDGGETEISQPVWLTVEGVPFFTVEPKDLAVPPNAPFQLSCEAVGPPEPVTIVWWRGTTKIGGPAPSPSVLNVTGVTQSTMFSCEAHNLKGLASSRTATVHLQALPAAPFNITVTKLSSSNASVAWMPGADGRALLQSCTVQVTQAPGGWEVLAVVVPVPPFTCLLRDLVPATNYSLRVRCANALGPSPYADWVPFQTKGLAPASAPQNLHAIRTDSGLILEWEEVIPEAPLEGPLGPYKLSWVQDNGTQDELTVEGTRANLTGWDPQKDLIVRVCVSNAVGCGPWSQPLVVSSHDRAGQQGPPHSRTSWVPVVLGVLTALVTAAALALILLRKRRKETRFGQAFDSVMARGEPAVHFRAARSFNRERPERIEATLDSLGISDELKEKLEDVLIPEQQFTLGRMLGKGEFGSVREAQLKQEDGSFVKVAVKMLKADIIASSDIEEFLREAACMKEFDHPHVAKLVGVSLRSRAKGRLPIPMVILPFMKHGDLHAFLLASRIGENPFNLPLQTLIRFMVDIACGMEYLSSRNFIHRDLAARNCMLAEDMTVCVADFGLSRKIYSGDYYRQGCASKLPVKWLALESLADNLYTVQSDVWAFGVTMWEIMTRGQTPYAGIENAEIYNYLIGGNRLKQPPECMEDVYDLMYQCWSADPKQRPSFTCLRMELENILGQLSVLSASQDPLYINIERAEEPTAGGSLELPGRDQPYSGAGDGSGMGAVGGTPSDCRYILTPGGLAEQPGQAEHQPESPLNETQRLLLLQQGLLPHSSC

SMILES | read-out | technique | tested at | remaining binding [%]
C[C@@H]1CCN(c2nccc(-c3cnn4ncccc34)n2)C1 | binding |  | 1 µM | 100
O=C(Nc1c[nH]nc1C(=O)NC1CCNCC1)c1cc(F)cc(F)c1 | binding | competition with immobilised ligand | 1 µM | 100
CN(C)c1ncc(F)c(-c2cnn3ncccc23)n1 | binding |  | 1 µM | 75
Cc1cnc(Nc2ccc(C(=O)N3CCC(N4CCCC4)CC3)cc2)nc1-c1cc2ccccc2s1 | binding | competition with immobilised ligand | 1 µM | 58
C[C@H](c1ccc(F)cc1)N(Cc1cccc(C(=O)O)c1)C(=O)c1cnc2ccccc2c1 | cell-free assay | competition with immobilised ligand | 1 µM | 100
CCN1CCN(Cc2ccc(C(=O)Nc3ccc(C)c(Oc4ccc5c(c4)CC(=O)N5)c3)cc2C(F)(F)F)CC1 | binding | competition with immobilised ligand | 1 µM | 100
C=CC(=O)N1CCC(C(=O)NCC(=O)N2CCN(c3nc(-c4cnc(N)nc4C(F)F)nc(N4CCOCC4)n3)CC2)CC1 | binding | competition with immobilised ligand | 1 µM | 100
O=C(c1ccc(Nc2nccc(-c3cc4ccccc4s3)n2)cc1)N1CCC(N2CCCC2)CC1 | binding | competition with immobilised ligand | 1 µM | 95
Cn1nc(C(=O)NCc2ccc(C(=O)O)cc2)cc1-c1ccc2[nH]ccc2c1 | cell-free assay | competition with immobilised ligand | 0.1 µM | 100
c1cncc(-c2cccc(Nc3nccc(NC4CCCCC4)n3)c2)c1 | binding | competition with immobilised ligand | 10 µM | 9.3
c1cnn2ncc(-c3ccnc(N4CCC45COC5)n3)c2c1 | binding |  | 1 µM | 73
COc1cnc(Nc2cccc(S(N)(=O)=O)c2)nc1N1CCN(c2ccccc2)CC1 | binding | competition with immobilised ligand | 1 µM | 72
Nc1ncc2c(n1)-c1c([nH]c3ccc(C#CC4CC4)cc13)CCCC2 | binding | competition with immobilised ligand | 1 µM | 100
N[C@H]1CCN(c2nccc(-c3cnn4ncccc34)n2)C1 | binding |  | 1 µM | 88
CCC(=N\O)/C(C)=C/c1ccc(F)cc1 | cell-free assay | competition with immobilised ligand | 1 µM | 100
F[C@@H]1CCN(c2nccc(-c3cnn4ncccc34)n2)C1 | binding |  | 1 µM | 89
Cc1c(NC(=O)c2cc(C(N)=O)nc3cc(F)ccc23)c(C(F)(F)F)nn1Cc1ccc(C#N)cc1 | cell-free assay | competition with immobilised ligand | 1 µM | 81
CN(CCCC(F)(F)F)c1nccc(-c2cnn3ncccc23)n1 | binding |  | 1 µM | 93
NS(=O)(=O)c1cc(NC(=O)C2(c3ccccc3Cl)CC2)ccc1Oc1cccc(Cl)c1 | cell-free assay | competition with immobilised ligand | 1 µM | 100
COc1ncc2cc3ccccc3nc2c1C#N | cell-free assay | competition with immobilised ligand | 5 µM | 96
O=c1nc(-c2ccccn2)sc2ccccc12 | cell-free assay | competition with immobilised ligand | 1 µM | 80
O=C(c1ccc(Nc2ncc(Cl)c(-c3cc4ccccc4s3)n2)cc1)N1CCC(N2CCCC2)CC1 | binding | competition with immobilised ligand | 1 µM | 44
